Values after ≈ are worked out from the molar mass of the structure shown. Active and inactive are the calls of the source. The rule behind the calls is not given here.
Columns and labels:
Human alphaherpesvirus 1 = experiment: Antiviral activity against HSV1 in african green monkey Vero cells assessed as virus-induced cytopathic effect after 3 days by MTT assay; assay type: functional, organism-based; conditions: Human alphaherpesvirus 1, Vero, 72 h
Method in brief: (§1)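 Vero cells seeded at 3 × 10³/well and grown 3-4 days to a confluent monolayer, washed, then infected with virus diluted in DME plus 2% FBS at a dose equal to 50% cell culture inhibitory dose (CCID50) for 60 min at 37 °C. Inoculum removed; medium with graded sample concentrations (below 300 µg/mL) added in duplicate; 3 days at 37 °C, 5% CO2. MTT read-out; EC50 = concentration inhibiting virus-induced CPE by 50%.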

Human alphaherpesvirus 2 = experiment: Antiviral activity against HSV2 in african green monkey Vero cells assessed as virus-induced cytopathic effect after 3 days by MTT assay; assay type: functional, organism-based; conditions: for EC50: Human alphaherpesvirus 2, Vero, 72 h; method in brief: as §1

OC[C@H]1O[C@@H](Oc2ccc3c(c2)OC[C@H]2c4cc5c(cc4O[C@@H]32)OCO5)[C@H](O)[C@@H](O)[C@@H]1O [TRIFOLIRHIZIN]
EC50 (Human alphaherpesvirus 1): > 300 µg/mL
Activity (Human alphaherpesvirus 2): inactive

C=C(C)[C@H](CCC(C)(C)O)Cc1c(O)cc(OC)c2c1O[C@H](c1ccc(O)cc1O)[C@@H](O)C2=O [KUSHENOL H]
EC50 (Human alphaherpesvirus 1): > 300 µg/mL
EC50 (Human alphaherpesvirus 2): 162 µg/mL (≈ 343 µM)

COc1cc(O)c(CC=C(C)C)c2oc(-c3ccc(O)cc3)c(O)c(=O)c12 [SOPHOFLAVESCENOL]
EC50 (Human alphaherpesvirus 1): > 300 µg/mL
Activity (Human alphaherpesvirus 2): inactive

C=C(C)[C@H](CC=C(C)C)Cc1c(O)cc(OC)c(C(=O)/C=C/c2ccc(O)cc2O)c1O [KURAIDIN]
EC50 (Human alphaherpesvirus 1): > 300 µg/mL
Activity (Human alphaherpesvirus 2): inactive

C=C(C)[C@H](CCC(C)(C)O)Cc1c(O)cc(OC)c2c1O[C@H](c1ccc(O)cc1O)CC2=O [KURARINOL]
EC50 (Human alphaherpesvirus 1): 60 µg/mL (≈ 131 µM)
EC50 (Human alphaherpesvirus 2): 44 µg/mL (≈ 96.4 µM)

C=C(C)[C@H](CCC(C)(C)O)Cc1c(O)cc(OC)c2c1O[C@H](c1ccc(O)cc1O)[C@H](O)C2=O [KUSHENOL K]
EC50 (Human alphaherpesvirus 1): > 300 µg/mL
EC50 (Human alphaherpesvirus 2): 147 µg/mL (≈ 311 µM)
